Assay outcomes: PubChem BioAssay, several laboratories
Only some compounds are listed: those with a hit (about 3.5% of all), similar ones and a draw of the others.
PAFAH1B3 inh: inhibitors of human PAFAH1B3. Q15102. recombinant PAFAH1B3, FP-rhodamine probe, fluorescence polarization. inhibition, % at 3.39 µM. 340,000 tested, 0.28% active. AID 492972;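 active = inhibition above the screen-wide average of all tested compounds plus 3 SD, cut at about 25% in these data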
PREPL inh: inhibitors of human prolyl oligopeptidase-like enzyme PREPL. Q4J6C6. recombinant PREPL, fluorescence polarization activity-based probe. inhibition, % at 5.96 µM. 320,000 tested, 0.68% active. AID 2751; in the data active = inhibition above about 43%
Apaf1 inhib: human Apaf-1 inhibition; O14727; reconstituted apoptosome caspase-3 activity, DEVD-Rh110 fluorescence; inhibition, % at 20 µM; 330,000 tested, 0.71% active; active = inhibition of at least 40% at 20 µM
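System – cell-free apoptosome with Apaf-1, procaspase-3 and caspase-9 · Buffer or medium – pH 7.5 Hepes buffer with CHAPS, BSA, DTT · Also added – cytochrome c with DEVD-Rh110 · Times – 30 min compound preincubation, 50 min activation, room temperature · Technique – Rh110 fluorescence intensity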
pPAFAH inh: pPAFAH (human) enzyme inhibition; AID 463082; Q13093; 330,000 tested, 1.5% active; inhibition, % at 3.39 µM; recombinant pPAFAH, FP-rhodamine probe fluorescence polarization;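 active = inhibition above the mean inhibition across the screen plus 3 SD, cut at about 25% in these data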;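 note: inhibitors block binding of the rhodamine activity-based probe so polarization drops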
Target sequence (Q13093 whole entry, looked up): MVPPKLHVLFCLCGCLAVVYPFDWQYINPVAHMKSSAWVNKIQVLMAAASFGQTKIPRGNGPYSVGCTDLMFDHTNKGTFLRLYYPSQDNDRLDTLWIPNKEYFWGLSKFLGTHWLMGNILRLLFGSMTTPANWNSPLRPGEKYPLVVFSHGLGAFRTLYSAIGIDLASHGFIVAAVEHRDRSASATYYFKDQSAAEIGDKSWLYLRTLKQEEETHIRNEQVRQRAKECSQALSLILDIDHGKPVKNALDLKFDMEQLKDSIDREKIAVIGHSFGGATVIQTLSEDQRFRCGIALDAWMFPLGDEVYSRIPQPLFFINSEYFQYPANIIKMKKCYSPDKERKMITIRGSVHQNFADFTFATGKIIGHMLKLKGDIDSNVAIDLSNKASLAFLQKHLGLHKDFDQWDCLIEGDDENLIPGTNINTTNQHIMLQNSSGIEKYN
PAFAH2 FP inh: inhibitors of human PAFAH2; recombinant PAFAH2, FP-rhodamine activity probe, fluorescence polarization; inhibition, % at 3.39 µM; 340,000 tested, 0.99% active;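 active = inhibition above the mean over all tested compounds plus 3 SD, cut at about 30% in these data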;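 note: inhibitors block probe labeling of enzyme so polarization drops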
PAFAH1B2 inh: inhibitors of human PAFAH1B2; P68402; recombinant PAFAH1B2, FP-rhodamine activity probe, fluorescence polarization; inhibition, % at 3.39 µM; 340,000 tested, 1.2% active; AID 492953;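 active = inhibition above the mean of all tested compounds plus 3 SD, cut at about 24% in these data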
Hits are given with their value; – = inactive; · = not tested or not shown.

SMILES	PAFAH1B3 inh	PREPL inh	Apaf1 inhib	pPAFAH inh	PAFAH2 FP inh	PAFAH1B2 inh
COCCN(C(=O)CSc1nc2ccc(C)cc2[nH]1)c1c(N)n(Cc2ccccc2)c(=O)[nH]c1=O	–	–	–	–	–	–
CCOc1cc(CNc2cccc3ccccc23)cc(Br)c1OCC(=O)NC(C)(C)C	–	56.8	–	–	–	–
O=C(CCc1ccc(O)cc1)c1c(O)cc(O)cc1O	–	–	–	–	–	31
Cc1cccc(S(=O)(=O)Nc2ccc(-c3nc4ccc(C)cc4s3)cc2)c1	–	–	–	32.7	–	–
CCN(C(=O)CCNC(=O)Cn1cnc2ccccc2c1=O)c1ccccc1F	–	–	–	–	–	–
CCOc1cc(/C=C(/NC(C)=O)C(=O)O)cc(Cl)c1OCc1ccc(Br)cc1	–	–	–	31.1	–	–
N/C(Cc1ccc([N+](=O)[O-])cc1)=N\OC(=O)c1ccc(Br)cc1	–	–	–	29.7	40.5	–
C[C@H](CO)N1C[C@H](C)[C@@H](CN(C)CC2CCCCC2)Oc2ccc(NC(=O)CCN3CCOCC3)cc2C1=O	–	–	–	–	–	–
CC(C)(C)c1ccc(CCC(CC(=O)O)CC(=O)O)cc1	–	–	–	–	–	27
CC(=O)NC(c1ccc(C)cc1)c1cc([N+](=O)[O-])c2cccnc2c1O (centres undefined)	–	–	–	28	–	–
COc1cc(C(=O)Nc2ccc(F)cc2Cl)ccc1OCC(=O)N1CCOCC1	–	–	–	–	–	–
Cc1ccc(S(=O)(=O)NNC(=O)c2cnn(-c3ccccc3)c2-n2cccc2)cc1	–	–	–	–	–	28
CCc1ccc(OCCCC(=O)Nc2nnc(C3CCCO3)s2)cc1 (centres undefined)	–	–	–	–	–	–
CC1Cc2ccccc2N1C(=O)COC(=O)CSc1ccc(F)cc1 (centres undefined)	–	–	–	–	–	25.5
O=C(NCCCN1CCOCC1)c1cccc(NS(=O)(=O)c2ccc(Br)cc2)c1	–	–	–	–	–	24.5
CCC1C/C(=C/c2ccco2)C(=O)/C(=C/c2ccco2)C1 (centres undefined)	·	–	·	36.7	·	·
CC(C)(C)OC(=O)N(Cc1ccccc1)Cc1ccc(OCc2cccc(NC(=O)C3CC3)c2)cc1	–	·	·	·	–	–
COc1cccc([C@@H]2CC=C(C(=O)O)[C@H](c3ccccc3)N2S(=O)(=O)c2ccc(C)cc2)c1	–	–	–	–	–	–
O=C1c2ccccc2C(=O)c2c([N+](=O)[O-])ccc(O)c21	63.5	–	–	26.9	39.9	43.3
COc1ccc(NC(C)=O)cc1NC(=O)c1cccc(S(=O)(=O)N2CCc3ccccc32)c1	–	–	–	–	–	–
CCOc1ccc([N+](=O)[O-])cc1CNC1CCCCCCC1	–	–	–	–	–	–
COc1ccc(NS(=O)(=O)c2cccc(C(=O)N3CCCC(C)C3)c2)cc1 (centres undefined)	–	–	–	24.6	–	–
OCC1(CCOc2ccccc2)CCN(Cc2ccc(OC(F)F)cc2)CC1	–	–	–	–	–	–
CCC(C)Nc1nc(N)c([N+](=O)[O-])c(Nc2cc(OC)ccc2OC)n1 (centres undefined)	–	–	–	29.1	–	–
CCOCCn1c(CN2CCN(C(=O)c3ccco3)CC2)nc2c1c(=O)n(C)c(=O)n2C	–	–	–	–	–	–
O=C(O)c1cnn(-c2nc(-c3ccc(Br)cc3)cs2)c1C(F)(F)F	–	–	–	–	–	40.5
O=C(CSc1nc2ccccc2o1)NCC1CCCO1 (centres undefined)	–	–	–	–	32	24
O=C(CSc1ccccn1)Nc1cccc(S(=O)(=O)N2CCCC2)c1	–	–	–	–	–	–
CCOC(=O)C1CN(S(=O)(=O)c2cccs2)c2ccc(CC(=O)OC)cc2O1 (centres undefined)	–	–	–	–	–	–
